Results reported in ChEMBL document CHEMBL1132146, “Chemical stability and fate of the cytostatic drug ifosfamide and its N-dechloroethylated metabolites in acidic aqueous solutions” (J Med Chem, 1999).

Key:
[1] = system: L1210; assay: In vitro antitumor activity against murine leukemic L1210 cells; No activity; format: functional, cell-based; conditions: Mus musculus
[2] = acute toxicity against mouse after ip administration; format: organism-based; conditions: in vivo
Outline: (§1)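 Single iv or ip injection; two female SD rats or male CD2F1 mice per dose group. Lethality and clinical signs of toxicity observed for 28 days to give an approximate LD50. Animals kept specific-pathogen-free with pellet diet and acidified water (pH 3) ad libitum.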

[3] = system: P388; assay: In vivo antitumor activity against murine P388 leukemia; No activity; format: functional, organism-based; conditions: Mus musculus
[4] = acute toxicity against rat after iv administration; format: organism-based; conditions: in vivo; outline: as §1
[5] = system: P388; assay: In vivo antitumor activity against murine P388 leukemia; Effective; format: functional, organism-based; conditions: Mus musculus
[6] = pKa. (dissociation constant) of the compound; format: physicochemical
Outline: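 ³¹P NMR titration at 25 °C in aqueous 0.1 M NaCl to keep ionic strength constant. pH adjusted with NaOH or HCl and measured before and after each spectrum. pKa calculated from the pH dependence of the chemical shift.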

SMILES	Activity [1]	LD50 [2]	Activity [3]	LD50 [4]	Activity [5]	pKa [6]
O=P(O)(OCCCNCCCl)OP(=O)(O)OCCCNCCCl	No activity	> 1000 mg/kg	No activity	–	–	–
NP1(=O)OCCCN1CCCl (centres undefined)	–	–	–	> 1000 mg/kg	–	–
O=P1(NCCCl)NCCCO1 (centres undefined)	No activity	–	No activity	800 mg/kg	–	–
O=P1(NCCCl)OCCCN1CCCl (centres undefined) [IFOSFAMIDE]	–	700 mg/kg	–	300 mg/kg	Effective	–
O=P(O)(O)OCCCNCCCl	No activity	–	No activity	800 mg/kg	–	–
O=P1(O)NCCCO1	–	–	–	–	–	4.1
O=P(O)(O)OCCCN1CC1	No activity	180 mg/kg	No activity	–	–	–
NP(=O)(O)OCCCNCCCl	–	–	–	–	–	2.3
NP1(=O)NCCCO1 (centres undefined)	No activity	–	–	–	–	–
